# FXN GAA850 act – increases GAA850 frataxin promoter reporter activity | HEK293 lucGAA850 FXN promoter luciferase reporter, 24 h; percent of 10 µM SAHA response | 360,000 compounds, 0.56% hits | activation, % at 6 µM | AID 540364;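 active = activation above the average of all compounds screened plus 3 SD, cutoff fixed separately per campaign, cut at about 7.5% in these data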;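 note: 0% = DMSO wells and 100% = 10 µM SAHA wells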
# HTR2A ag – agonists of mouse serotonin 5-HT2A receptor (HTR2A) | P35363 | CHO-K1 mHTR2A beta-arrestin complementation, luminescence; percent of 30 µM serotonin response | activation, % at 7.6 µM | 360,000 compounds, 0.66% hits | AID 624169;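 active = activation above a run cutoff, the mean activation of all tested compounds plus 3 SD, cut at about 14% in these data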;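 note: 0% = plate median of compound wells and 100% = 30 µM serotonin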
# MC4R ag barr – activates human MC4R beta-arrestin recruitment; P32245; U2OS MC4R beta-arrestin complementation, luminescence; percent of melanotan II response, DMSO zero; activation, % at 8.9 µM; 360,000 compounds, 0.98% hits; AID 540308;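 active = activation above a per-plate cutoff, the mean activation of sample wells on that plate plus 3 SD, cut at about 8% in these data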
# AHR act – human AHR activation. AHR-responsive luciferase reporter cells, luminescence. activation, % at 5 µM. 320,000 compounds, 2.5% hits. AID 2796; in the data active = activation above about 47%;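 note: 0% = vehicle wells and 100% = reference agonist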
# Target sequence (P35869 whole entry, looked up): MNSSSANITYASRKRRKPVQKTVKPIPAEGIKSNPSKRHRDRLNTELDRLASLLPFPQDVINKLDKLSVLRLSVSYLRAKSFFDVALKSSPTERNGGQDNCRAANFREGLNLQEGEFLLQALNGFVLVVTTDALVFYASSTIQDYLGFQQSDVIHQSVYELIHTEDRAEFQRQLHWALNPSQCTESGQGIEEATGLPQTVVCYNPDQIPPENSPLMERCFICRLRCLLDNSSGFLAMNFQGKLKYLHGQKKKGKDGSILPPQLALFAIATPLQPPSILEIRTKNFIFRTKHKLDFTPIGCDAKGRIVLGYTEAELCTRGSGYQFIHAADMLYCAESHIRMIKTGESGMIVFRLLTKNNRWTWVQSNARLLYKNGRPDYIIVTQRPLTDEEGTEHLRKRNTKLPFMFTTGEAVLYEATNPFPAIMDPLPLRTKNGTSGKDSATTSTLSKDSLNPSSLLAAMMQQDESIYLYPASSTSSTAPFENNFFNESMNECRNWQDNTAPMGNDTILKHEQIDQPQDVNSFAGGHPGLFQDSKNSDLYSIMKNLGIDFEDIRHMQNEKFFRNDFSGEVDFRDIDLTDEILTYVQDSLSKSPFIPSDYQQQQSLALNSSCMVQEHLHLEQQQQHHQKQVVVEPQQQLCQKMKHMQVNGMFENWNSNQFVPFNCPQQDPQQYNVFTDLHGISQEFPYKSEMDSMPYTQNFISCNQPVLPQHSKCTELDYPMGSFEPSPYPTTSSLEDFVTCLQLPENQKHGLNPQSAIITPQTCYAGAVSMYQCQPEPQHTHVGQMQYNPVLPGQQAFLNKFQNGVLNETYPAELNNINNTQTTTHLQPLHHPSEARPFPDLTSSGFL
# MC4R antag cAMP – human MC4R antagonism in cAMP assay; inhibition, % at 6.5 µM; MC4R-expressing cells, MTII-stimulated cAMP, LANCE TR-FRET; P32245; AID 540295; 360,000 compounds, 0.48% hits;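 active = inhibition above its plate's cutoff, the mean of tested wells on that plate plus 3 SD, cut at about 29% in these data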;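 note: 0% = Melanotan II alone and 100% = Melanotan II plus saturating MCL0020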
#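 Assay system: U2OS-MC4R stable cell line; Also added: Melanotan II; Technique: Eu-cAMP/anti-cAMP TR-FRET, emission 671 nm; Times: 30-min compound, 1-h challenge, 1-h detection, room temperature.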
# * marks the source's active call; other numbers are inactive results; nt = not tested or not shown. Rows were chosen to be rich in hits. Some 4.7% of all compounds tested hit in one or more screens of this group.
SMILES,FXN GAA850 act,HTR2A ag,MC4R ag barr,AHR act,MC4R antag cAMP
Cc1cccc2c1NC(=O)C2(c1ccc(O)cc1)c1ccc(O)cc1,2.8,6.5,86.8*,13.9,-18.0
O=c1[nH][nH]c2c1[C@H](C1CCCC1)O[C@H](CCc1ccccc1)C2,nt,6.7,nt,nt,nt
Cc1ccc(NC(=O)CSc2ccc3nnc(-c4cccnc4)n3n2)cc1,3.4,-1.7,-1.4,63.1*,-6.0
COc1cccc(-c2nc(N3CCCCC3C)c3ccccc3n2)c1O (centres undefined),1.1,-3.6,-0.1,13.9,19.0
CCOC(=O)c1c(C)nsc1NCc1ccccc1,2.8,-5.5,0.0,-1.5,-2.4
Cc1nc(SCC(=O)Nc2nc3ccccc3s2)c(C#N)c(C)c1C,-16.2,2.5,-0.8,-11.1,9.0
COCCN(C(=O)c1ccc(N2C(=O)c3ccccc3C2=O)cc1)c1c(N)n(CC(C)C)c(=O)[nH]c1=O,0.8,1.1,-1.4,nt,1.3
Cc1nc(NCCCn2ccnc2)c2ccccc2n1,0.1,-1.7,-1.1,57.2*,1.9
CCCC(=O)Nc1nc(C)c(-c2csc(Nc3ccc(Cl)cc3)n2)s1,-0.9,3.3,1.5,65.3*,11.8
COc1ccc2nc(Nc3nc(C)c(C(C)=O)s3)sc2c1,6.8,-1.5,-3.2,4.5,5.1
Cc1nc2c(cc1C#N)C(=O)c1ccccc1-2,3.1,3.8,-1.4,159.2*,-3.1
COc1ccc(/C=N\Nc2ncc(F)c(N3CCOCC3)n2)cc1OC,0.4,-1.6,2.5,59.2*,-5.7
Cc1cc(Nc2ccc(F)cc2)n2nc(C)nc2n1,-0.5,1.2,-0.6,6.4,4.0
O=C(Nc1ccc(F)cc1)C(Sc1nc2ccccc2[nH]1)c1ccccc1 (centres undefined),2.2,-3.3,5.9,69.3*,3.9
CCCC(=O)Nc1nn(C)c2nc3ccc(C)cc3cc12,0.1,9.7,-0.6,7.2,-2.7
COc1ccc(S(=O)(=O)N2CCC[C@H]2C(=O)N2CCC[C@H]2C(=O)NCc2ccncc2)cc1C,nt,4.2,nt,nt,nt
CCCCn1c(-c2cccs2)nc2oc3ccccc3c(=O)c2c1=O,-0.4,0.6,0.3,2.3,-2.2
CCCCn1c(=N)n(CC(=O)c2ccc(Br)s2)c2ccccc21,-4.6,-6.8,4.3,52.2*,-2.6
Cc1ccc(-n2c(C(C)C)nc3oc4ccccc4c(=O)c3c2=O)cc1,-3.0,0.2,-2.4,74.6*,3.5
COc1ccccc1OCCn1cc(C=O)c2ccccc21,-1.1,-0.7,-1.9,nt,9.7
Cc1cc(C)c2nc(-c3ccccn3)cc(C(=O)NCc3ccco3)c2c1,2.5,0.1,-0.6,69.4*,-2.6
COc1ccc(CNC(=O)CNC(=O)c2c(C)nn(C)c2Cl)cc1,-0.8,4.5,-1.0,-1.1,11.9
COc1ccccc1NC(=O)c1cc2ccccc2o/c1=N\O,2.8,-3.0,-1.8,67.3*,9.6
CC(C)(C)CN1C(=O)C(=O)NC[C@@H]1CCCCN,-1.5,-0.6,0.9,6.9,7.0
COc1ccc(Br)c(/C=N/NC(=O)COc2ccc(-c3ccccc3)cc2)c1,0.4,2.3,0.7,23.7,1.6
SMILES,FXN GAA850 act,HTR2A ag,MC4R ag barr,AHR act,MC4R antag cAMP
CCN(CC(=O)NCc1cccs1)CC(=O)Nc1cccc(S(N)(=O)=O)c1,1.2,4.7,-1.2,-1.2,-1.9
CCOC(=O)c1ccc(S(=O)(=O)NCC(c2ccc(N(C)C)cc2)c2c[nH]c3ccccc23)cc1 (centres undefined),-0.1,1.1,0.3,9.7,5.7
CC(/C=N/NC(=O)c1cc(-c2ccncc2)nc2ccccc12)=C\c1ccco1,-0.3,-3.0,0.0,8.6,-25.0
COc1ccc(NC(=O)CSc2nc(N)c(C(=O)Nc3ccc(N(C)C)cc3)s2)cc1,1.4,0.1,7.7,49.7*,14.0
COc1cccc(-c2cc3nc(-c4ccccc4)cc(N4CCCC(O)C4)n3n2)c1 (centres undefined),-0.1,-2.0,-0.1,73.8*,8.8
COc1ccc(NC(=O)CSc2nnc(CCC(=O)Nc3ccc(C)c(Cl)c3)n2C)cc1,5.0,-2.4,0.2,-1.8,5.9
O=[N+]([O-])c1cccc(/C(=N/N=C/c2ccccc2Br)C23CN4CN(CN(C4)C2)C3)c1,-0.6,2.2,2.1,67.3*,6.1
CCCc1nc2cc3c(cc2[nH]1)n(C)c(=O)n3C,0.4,4.1,-0.1,75.2*,2.5
CCCNC(=S)Nc1cc2oc3ccccc3c2cc1OC,-1.0,-12.8,1.3,52.6*,16.5
CCN=C1SC(CC(=O)NC(C)C)C(=O)N1CC (centres undefined),3.4,-0.2,0.7,1.4,6.3
Cc1ccc(C)c(NC(=O)C(OC(=O)c2cnc(C)cn2)c2ccccc2)c1 (centres undefined),-1.1,-0.2,-1.1,69.9*,19.3
O=C(CSc1nc2ccccc2[nH]1)Nc1ccc(F)cc1,-2.2,-3.9,0.6,-1.5,-10.8
Nc1ccn([C@@H]2O[C@H](C(=O)NCc3ccc4c(c3)OCO4)[C@@H](O)[C@H]2O)c(=O)n1,nt,-1.9,nt,nt,nt
CC(=O)Nc1ccc(NC(=O)C(C)OC(=O)C2(c3ccccc3F)CCCC2)cc1 (centres undefined),-0.4,0.7,-0.5,-1.1,22.9
OCCNc1nc(-c2cccnc2)nc2ccccc12,-1.1,-3.7,0.4,31.2,2.0
CCOc1cc(/C=C/c2ccc3cccc([N+](=O)[O-])c3n2)cc(Cl)c1O,5.0,0.6,1.2,6.7,-0.2
Cc1ccc(C)c(N=Nc2nc3ccccc3n2C)c1,-1.5,-9.7,0.1,62.0*,-19.6
O=C(N/N=C/c1ccco1)c1cc(-c2cccc(Br)c2)nc2ccccc12,0.4,3.5,-0.7,49.6*,7.6
Cc1ccc(NC(=O)CN(C)C(=O)CSc2nnc(C)s2)cc1,-0.5,-1.3,-1.9,-0.3,9.5
CCCC(=O)Nc1cc(-c2nnc(OC)c3ccccc23)ccc1N1CCCCC1,nt,nt,nt,1.1,nt
COc1ccc(-c2ccc3c(c2)S(=O)(=O)c2cccc(C(=O)NC[C@@H]4CCCO4)c2C3=O)cc1OC,-4.9,14.7*,4.1,3.8,4.2
CN(C(=O)c1ccc2c(c1)SC1=NS(=O)(=O)CCN12)C(c1ccccc1)c1ccccc1,2.7,-0.2,-2.4,-0.5,7.3
O=C(Nc1cccc(Cl)c1)c1nc[nH]c1C(=O)NCCCNC(=O)c1[nH]cnc1C(=O)Nc1cccc(Cl)c1,0.7,-0.2,-1.8,34.1,3.9
Cc1ccc(-n2nc(C)c3c2OC(N)=C(C#N)C3c2ccco2)cc1 (centres undefined),2.6,-1.4,-1.5,63.0*,-1.5
OC(c1ccc(F)cc1)c1ncc(-c2ccc(Oc3ccccc3)cc2)[nH]1 (centres undefined),1.5,-5.6,8.0,nt,2.1
Cc1cc(C)c(C(=O)COc2cccnc2[N+](=O)[O-])cc1C,2.2,-1.5,-2.4,-2.3,1.4
N#Cc1cc(-c2ccccc2)nn1-c1ccccc1,2.5,1.9,3.6,68.1*,5.3
N#C/C(=C\c1ccc(OC(=O)c2ccc(Br)s2)cc1)c1nc2ccccc2[nH]1,5.0,-3.1,1.1,9.1,-9.6

# High-throughput results from PubChem BioAssay.
